The values that follow come from paper PMC12315948 (The FASEB Journal, 2021).

Data set [1] deals with HeLa cells. Format: cell-based. The settings on record: 24 h treatment, 2 h 2.5 µg/mL pyolysin, MTT. The method, boiled down: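 HeLa cells grown in DMEM with 10% FBS were seeded at 50,000 cells/mL. At 90% confluence they were treated in serum-free medium with vehicle, 100 µM test compound or 10 µM zaragozic acid, for 24 h or for indicated times. Cells were then challenged for 2 h with control medium or 2.5 µg/mL pyolysin. MTT (1 mg/mL, 2 h) was read at OD570 after DMSO lysis. Values are percentage of control; 4 independent experiments.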

Data set [2] concerns A549 cells. As to the kind of experiment: Cytoprotection of A549 cells against streptolysin O. The class given is cell-based, human. The conditions noted are these: 24 h: 100 µM MPEX098 or 10 µM zaragozic acid; 2 h challenge. The method, boiled down:
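A549 cells were grown in RPMI1640 with 5% FBS, 1% antibiotic-antimycotic and 1% glutamine, then seeded at 50,000 cells/mL. At 90% confluence they were given serum-free medium with vehicle or treatment for 24 h, then challenged 2 h with graded streptolysin O. Viability was read by MTT (1 mg/mL, 2 h, DMSO lysis, OD570). LDH in supernatants was read by the INT/PMS lactate assay at OD450, initially and after 30 min at 37°C, against NADH standards.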

The test system of data set [3] is HeLa cells. As to the kind of experiment: Cytotoxicity per se in HeLa cells, MTT assay, control challenge. The class given is cell-based. Summed up: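 HeLa cells were seeded at 50,000 cells/mL in DMEM with 10% FBS. At 90% confluence they received serum-free medium with vehicle, 100 µM test compound or zaragozic acid for 24 h. They were then given a 2 h control-medium challenge without toxin. Viability was measured by MTT (1 mg/mL, 2 h; DMSO lysis; OD570) as percentage of control. Each point is one independent passage (n = 12).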

Data set [4] relates to squalene synthase. The settings on record: squalene synthase cell free assay; cited from earlier work.

Take `CC(C)=CCC/C(C)=C/CC/C(C)=C/CO[P@@](=O)(O)OP(=O)(O)O` (stereo in doubt) [farnesyl diphosphate]: the “cytoprotection against pyolysin by isoprenoid treatment” value in data set [1] is “but not farnesyl diphosphate (P = .12) increased cytoprotection”.
As a reminder, the IC50 is the concentration needed to halve the response being measured. As for `C=C(CC[C@]12O[C@H](C(=O)O)[C@@](O)(C(=O)O)[C@](C(=O)O)(O1)[C@H](OC(=O)/C=C/[C@@H](C)C[C@@H](C)CC)[C@H]2O)[C@@H](OC(C)=O)[C@H](C)Cc1ccccc1` [Zaragozic acid, zaragozic acid], the “protection of A549 cells against streptolysin O” value in data set [2] is reported as “protected A549 cells against a range of concentrations of streptolysin O”. For the same compound, the “cytotoxic concentration per se” value in data set [3] is listed as […]. Besides, the “cell toxicity per se” value in data set [3] (MTT assay, control challenge, 100 µM MPEX098 or 10 µM zaragozic acid, 24 h, n = 12) is listed as 13 ± 3%. Moreover, the concentration for half-maximal inhibition (IC50) in data set [4] is […].
Take `CC(C)=CCC/C(C)=C/CC/C(C)=C/CC/C(C)=C/COP(=O)(O)OP(=O)(O)O` [geranylgeranyl diphosphate]: in data set [1], the “cytoprotection against pyolysin by isoprenoid treatment” value is “increased cytoprotection against pyolysin”.
